Assay [1] has as its target T1, Glucocorticoid receptor (Homo sapiens) (UniProt P04150).
T1 sequence (whole entry): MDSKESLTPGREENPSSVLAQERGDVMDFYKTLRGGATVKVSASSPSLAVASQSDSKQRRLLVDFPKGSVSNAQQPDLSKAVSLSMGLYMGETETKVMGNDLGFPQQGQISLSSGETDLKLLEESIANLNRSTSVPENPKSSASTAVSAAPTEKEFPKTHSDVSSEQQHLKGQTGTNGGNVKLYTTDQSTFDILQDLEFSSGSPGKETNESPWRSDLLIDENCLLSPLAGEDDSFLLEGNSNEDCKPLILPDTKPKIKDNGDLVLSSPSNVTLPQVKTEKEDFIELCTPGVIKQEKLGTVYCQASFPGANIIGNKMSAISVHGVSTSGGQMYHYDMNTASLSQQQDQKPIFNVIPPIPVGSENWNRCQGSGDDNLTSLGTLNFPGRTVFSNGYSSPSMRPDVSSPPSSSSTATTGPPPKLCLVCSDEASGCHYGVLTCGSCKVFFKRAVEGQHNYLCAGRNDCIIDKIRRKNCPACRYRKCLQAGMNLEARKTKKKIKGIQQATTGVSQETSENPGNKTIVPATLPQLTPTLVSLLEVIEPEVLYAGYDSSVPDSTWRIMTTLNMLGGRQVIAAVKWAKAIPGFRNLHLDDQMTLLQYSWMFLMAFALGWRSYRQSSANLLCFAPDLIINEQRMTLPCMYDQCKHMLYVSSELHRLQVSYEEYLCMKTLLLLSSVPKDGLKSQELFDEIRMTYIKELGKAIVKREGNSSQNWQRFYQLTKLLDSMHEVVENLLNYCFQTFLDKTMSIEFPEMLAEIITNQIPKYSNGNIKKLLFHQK
Description: Agonist activity at recombinant glucocorticoid receptor LBD expressed in HEK293T cells co-expressing GAL4 DBD at 20 uM by transactivation assay. The format is functional, cell-based. The note with it: HEK-293T. In a few lines: (§1)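 One-hybrid assay in HEK293T cells cotransfected with a Gal4 DBD–NR-LBD fusion (RXRα, LXRα, GR, PR, PPARδ or PPARγ) plus UAS-TK-Luc reporter. Compound was 20 μM, given alone or with agonist: 9cRA 0.1 μM (RXRα), TO901317 0.5 μM (LXRα), dexamethasone 50 nM (GR), progesterone 100 nM (PR), GW1516 10 μM (PPARδ), rosiglitazone 10 μM (PPARγ). Luciferase read-out; three independent experiments.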

The next assay deals with HEK-293T. Description: Antagonist activity at FXRalphaLBD expressed in HEK293T cells co-expressing GAL4 DBD assessed as inhibition of CDCA-induced transactivation at 60 uM after 18 hrs by luciferase reporter gene assay. To be noted: Homo sapiens. It counts as functional, cell-based. In a few lines: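 Mammalian one-hybrid assay in HEK293T cells cotransfected with pCMX-Gal4DBD-FXRαLBD, UAS-TK-Luc reporter and pRL-SV40 Renilla vector. Cells were exposed to vehicle or compound for 18 h, with or without 20 μM CDCA. Read-out was dual-luciferase. Three independent experiments.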
On the technique in general: A reporter such as luciferase makes a cellular process visible.

Another assay has as its system Mus musculus. Description: Reduction of hepatic triglyceride level in cholesterol-fed C57BL/6 mouse administered orally after 10 days. The format is functional, organism-based. In a few lines:
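Male C57BL/6 mice, 8–12 weeks old, were randomized into five groups of nine. Control mice had ground chow; the other groups had chow with 2% cholesterol. Compound (50 or 100 mg/kg) or reference (100 mg/kg) was suspended in 0.5% CMC-Na and given by oral gavage; control and vehicle mice got 0.5% CMC-Na. Serum and hepatic triglyceride and total cholesterol were measured.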

The target in assay [2] is T2, Progesterone receptor (Homo sapiens) (UniProt P06401).
T2 sequence (whole entry): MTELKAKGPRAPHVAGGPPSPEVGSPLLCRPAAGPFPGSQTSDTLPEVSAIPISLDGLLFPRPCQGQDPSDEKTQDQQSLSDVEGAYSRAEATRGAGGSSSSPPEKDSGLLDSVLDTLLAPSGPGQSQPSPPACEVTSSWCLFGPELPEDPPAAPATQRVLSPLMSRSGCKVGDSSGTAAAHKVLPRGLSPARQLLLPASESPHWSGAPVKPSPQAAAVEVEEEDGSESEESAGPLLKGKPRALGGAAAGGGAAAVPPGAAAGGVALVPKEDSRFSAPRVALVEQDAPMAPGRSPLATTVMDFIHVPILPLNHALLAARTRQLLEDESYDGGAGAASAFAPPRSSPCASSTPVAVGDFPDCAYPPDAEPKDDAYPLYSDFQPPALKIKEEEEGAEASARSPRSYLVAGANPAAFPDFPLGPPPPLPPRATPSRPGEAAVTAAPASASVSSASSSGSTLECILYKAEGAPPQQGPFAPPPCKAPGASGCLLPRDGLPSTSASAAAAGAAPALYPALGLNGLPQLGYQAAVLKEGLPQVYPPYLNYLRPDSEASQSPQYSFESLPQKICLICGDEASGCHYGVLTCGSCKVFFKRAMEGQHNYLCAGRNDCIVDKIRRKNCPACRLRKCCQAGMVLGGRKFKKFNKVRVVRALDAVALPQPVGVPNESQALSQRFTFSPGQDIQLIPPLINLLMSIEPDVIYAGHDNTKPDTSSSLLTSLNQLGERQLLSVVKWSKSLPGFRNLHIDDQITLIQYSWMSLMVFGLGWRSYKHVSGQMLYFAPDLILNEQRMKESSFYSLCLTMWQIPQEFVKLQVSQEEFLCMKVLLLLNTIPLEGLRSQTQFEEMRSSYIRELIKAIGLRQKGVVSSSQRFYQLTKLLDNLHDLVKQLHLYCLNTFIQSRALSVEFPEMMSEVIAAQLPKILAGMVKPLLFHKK
Description: Antagonist activity at recombinant PR LBD expressed in HEK293T cells co-expressing GAL4 DBD assessed as inhibition of progesterone-induced transactivation at 20 uM by luciferase reporter gene assay. It counts as functional, cell-based. The note with it: HEK-293T. In a few lines:
as §1

Molecules are shown by their SMILES. Activity calls are given as the source filed them. No cut-off for these calls is given here.

Take `COc1cc(/C=C2\C(=O)N(c3cccc([N+](=O)[O-])c3)N=C2c2ccccc2)ccc1O`: in assay [1], the outcome was inactive. Besides, the inhibition entry in the assay on HEK-293T was “Active”. The Activity result in the assay with Mus musculus was “Dose-dependent effect”. For the same molecule, the inhibition result in assay [2] is “inactive”.

For the origin of these results see ChEMBL document CHEMBL2169822, “Discovery and optimization of 1,3,4-trisubstituted-pyrazolone derivatives as novel, potent, and nonsteroidal farnesoid X receptor (FXR) selective antagonists” (J Med Chem, 2012).
